Laboratory results as given in ChEMBL document CHEMBL5104176 (J Med Chem, 2022).
Activity calls are given as the source filed them. No cut-off for these calls is given here.

Tests used:
[1] = biological target: T1, D(4) dopamine receptor (Homo sapiens) (UniProt P21917); assay: Agonist activity at D4R (unknown origin) expressed in human HEK293T cells assessed as Gi protein activation measured after 2.5 mins by BRET assay relative to control; type: functional, cell-based
T1 sequence (whole entry): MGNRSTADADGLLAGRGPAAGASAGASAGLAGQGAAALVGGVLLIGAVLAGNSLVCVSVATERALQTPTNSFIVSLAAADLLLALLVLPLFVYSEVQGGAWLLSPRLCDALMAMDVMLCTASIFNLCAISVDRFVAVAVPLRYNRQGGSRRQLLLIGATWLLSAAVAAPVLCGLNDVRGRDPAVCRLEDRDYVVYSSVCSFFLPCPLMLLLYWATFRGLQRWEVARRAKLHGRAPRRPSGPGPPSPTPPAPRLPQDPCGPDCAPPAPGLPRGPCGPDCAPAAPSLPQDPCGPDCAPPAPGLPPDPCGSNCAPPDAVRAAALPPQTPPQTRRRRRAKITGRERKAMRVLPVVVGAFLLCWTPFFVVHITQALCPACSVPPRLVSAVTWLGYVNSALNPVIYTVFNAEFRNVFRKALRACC
Outline: (§1)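 Transiently transfected HEK293T cells (15 μg plasmid cDNA, polyethyleneimine, 6 h, assayed after 48 h). Gαi1 or GαoA fused to RLuc8 and Gγ2 to mVenus for G protein activation; D4 receptor fused to RLuc8 and β-arrestin to mVenus for recruitment. About 2×10^5 cells/well in PBS with 0.1% glucose and 200 μM Na bisulfite. Coelenterazine H 5 μM. Read 530/485 nm; RLuc8-only background subtracted.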

[2] = biological target: T1, D(4) dopamine receptor (Homo sapiens); assay: Agonist activity at D4R (unknown origin) expressed in human HEK293T cells assessed as beta arrestin-2 recruitment measured after 2.5 mins by BRET assay relative to control; type: functional, cell-based; outline: as §1
D(4) dopamine receptor [3] = biological target: T2, D(4) dopamine receptor (Homo sapiens, UniProt P21917); assay: Antagonist activity at D4R (unknown origin) expressed in human HEK293T cells assessed as inhibition of dopamine-induced Gi protein activation pretreated for 10 mins followed by dopamine addition and measured after 2.5 mins by BRET assay; type: functional, cell-based
T2 sequence (P21917 whole entry): T1 sequence (whole entry)

D(4) dopamine receptor [4] = biological target: T2, D(4) dopamine receptor; assay: Displacement of [3H]N-methylspiperone from human D4.4 receptor expressed in HEK293T cell membrane incubated for 1 hr by MicroBeta scintillation counting method; type: cell membranes
D(3) dopamine receptor = D(3) dopamine receptor (Homo sapiens, UniProt P35462); assay: Displacement of [3H]N-methylspiperone from human D3R receptor expressed in HEK293T cell membrane incubated for 1 hr by MicroBeta scintillation counting method; type: cell membranes
D(3) dopamine receptor, sequence (P35462 whole entry): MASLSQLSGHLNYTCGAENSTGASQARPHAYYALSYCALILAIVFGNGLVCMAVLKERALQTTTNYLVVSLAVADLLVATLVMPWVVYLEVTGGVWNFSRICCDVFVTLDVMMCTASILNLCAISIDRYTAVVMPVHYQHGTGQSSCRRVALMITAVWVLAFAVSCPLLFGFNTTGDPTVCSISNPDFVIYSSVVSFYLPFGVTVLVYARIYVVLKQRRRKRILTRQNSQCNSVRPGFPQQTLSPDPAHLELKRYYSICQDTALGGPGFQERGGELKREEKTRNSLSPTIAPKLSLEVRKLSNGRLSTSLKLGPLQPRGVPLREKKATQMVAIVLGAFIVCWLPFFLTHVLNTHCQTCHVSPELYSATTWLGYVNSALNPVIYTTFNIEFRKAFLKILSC
Outline: (§2)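 Membranes from stably transfected HEK293 cells (hD2L, hD3 or hD4.4), 20 μg (D2, D3) or 30 μg (D4) protein/well. Incubated 1 h at room temperature in EBSS binding buffer, pH 7.4, with 0.4 nM [3H]N-methylspiperone and 10 half-log dilutions in triplicate. 10 μM (+)-butaclamol defines nonspecific binding. GF filtration, scintillation counting. Ki by Cheng–Prusoff from ≥3 experiments; selectivity is the Ki ratio.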

D(4) dopamine receptor [5] = biological target: T2, D(4) dopamine receptor; assay: Antagonist activity at D4R (unknown origin) expressed in human HEK293T cells assessed as inhibition of dopamine-induced G0 protein activation pretreated for 10 mins followed by dopamine addition and measured after 2.5 mins by BRET assay; type: functional, cell-based
[6] = biological target: T1, D(4) dopamine receptor (Homo sapiens); assay: Agonist activity at D4R (unknown origin) expressed in human HEK293T cells assessed as G0 protein activation measured after 2.5 mins by BRET assay relative to control; type: functional, cell-based; outline: as §1
[7] = Selectivity ratio of Ki for displacement of [3H]N-methylspiperone from human D3R expressed in HEK293T cell membrane to Ki for displacement of [3H]N-methylspiperone from human D4.4 receptor expressed in HEK293T cell membrane
[8] = Selectivity ratio of Ki for displacement of [3H]N-methylspiperone from human D2L receptor expressed in HEK293T cell membrane to Ki for displacement of [3H]N-methylspiperone from human D4.4 receptor expressed in HEK293T cell membrane
D(4) dopamine receptor [9] = biological target: T2, D(4) dopamine receptor; assay: Antagonist activity at D4R (unknown origin) expressed in human HEK293T cells assessed as inhibition of dopamine-induced beta arrestin-2 recruitment pretreated for 10 mins followed by dopamine addition and measured after 2.5 mins by BRET assay; type: functional, cell-based
D(2) dopamine receptor = D(2) dopamine receptor (Homo sapiens, UniProt P14416); assay: Displacement of [3H]N-methylspiperone from human D2L receptor expressed in HEK293T cell membrane incubated for 1 hr by MicroBeta scintillation counting method; type: cell membranes
D(2) dopamine receptor, sequence (P14416 whole entry): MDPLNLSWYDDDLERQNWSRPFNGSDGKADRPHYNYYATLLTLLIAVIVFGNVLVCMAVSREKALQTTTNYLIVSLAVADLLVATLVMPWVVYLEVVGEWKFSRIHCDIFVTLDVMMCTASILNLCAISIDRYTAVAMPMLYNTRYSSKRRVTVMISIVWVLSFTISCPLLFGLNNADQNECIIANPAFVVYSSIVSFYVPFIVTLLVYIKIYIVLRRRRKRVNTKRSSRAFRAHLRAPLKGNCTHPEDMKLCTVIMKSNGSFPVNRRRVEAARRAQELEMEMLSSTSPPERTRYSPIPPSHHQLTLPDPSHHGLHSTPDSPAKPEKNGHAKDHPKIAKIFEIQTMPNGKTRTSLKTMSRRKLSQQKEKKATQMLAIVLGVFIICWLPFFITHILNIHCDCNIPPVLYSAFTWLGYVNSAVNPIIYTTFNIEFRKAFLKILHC
Outline: as §2, with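 “counting.” for “counting. Ki by Cheng–Prusoff from ≥3 experiments; selectivity is the Ki ratio.”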

D(4) dopamine receptor [10] = biological target: T2, D(4) dopamine receptor; assay: Displacement of [3H]7-OH-DPAT from human D4.4 receptor expressed in HEK293T cell membrane incubated for 1.5 hrs by MicroBeta scintillation counting method; type: cell membranes
Outline: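 Fresh membranes from HEK293 cells stably expressing hD4.4 (about 50–60 μg protein/well) in 50 mM Tris, 10 mM MgCl2, 1 mM EDTA, pH 7.4. Radioligand was 3 nM final; incubation 1.5 h at room temperature. Nonspecific binding was set with 10 μM (+)-butaclamol; DMSO was 3% final. Ten half-log dilutions were run in triplicate, then filtered. Ki came from IC50 by Cheng–Prusoff, from at least three independent experiments.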

T98G [11] = assay: Cytotoxicity against human T98G cells assessed as reduction in cell viability at 5 to 50 uM incubated for 24 hrs by MTS assay; type: functional, cell-based; conditions: dose 5-50 µM
Outline: (§3)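 Cells seeded at 5,000/well and grown to 80% confluence: T98 and U251 in EMEM with 10% serum; GSC#83 as spheres in serum-free DMEM/F12 with EGF and bFGF. Treated 24 h at 5–50 μM in DMSO, with a DMSO vehicle control. MTS reagent added and formazan absorbance read at 490 nm. n = 6; two-way ANOVA.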

GSC#83 [12] = assay: Cytotoxicity against human GSC#83 cells assessed as reduction in cell viability at 5 to 50 uM incubated for 24 hrs by MTS assay; type: functional, cell-based; conditions: dose 5-50 µM; outline: as §3
T98G [13] = assay: Cytotoxicity against human T98G cells assessed as reduction in cell viability at 10 uM incubated for 24 hrs by MTS assay; type: functional, cell-based; outline: as §3
U-251 [14] = assay: Cytotoxicity against human U-251 cells assessed as reduction in cell viability at 10 uM incubated for 24 hrs by MTS assay; type: functional, cell-based; outline: as §3
GSC#83 [15] = assay: Cytotoxicity against human GSC#83 cells assessed as reduction in cell viability at 10 uM incubated for 24 hrs by MTS assay; type: functional, cell-based; outline: as §3
U-251 [16] = assay: Cytotoxicity against human U-251 cells assessed as reduction in cell viability at 5 to 50 uM incubated for 24 hrs by MTS assay; type: functional, cell-based; conditions: dose 5-50 µM; outline: as §3

SMILES	Ki (D(4) dopamine receptor [4])	Ki (D(3) dopamine receptor)	Ki (D(2) dopamine receptor)	Ratio Ki [7]	Ratio Ki [8]	also measured
COc1ccc(N2CCN(CCCN3C(=O)CCc4ccccc43)CC2)cc1	6.92 nM	8320 nM	20900 nM	1200	3020	Emax [1]: 0%; Emax [2]: 0%; IC50 (D(4) dopamine receptor [3]): 269 nM; IC50 (D(4) dopamine receptor [5]): 107 nM; Emax [6]: 0%; IC50 (D(4) dopamine receptor [9]): 389 nM
CCCCC1CCN(CCCN2C(=O)CCc3ccccc32)CC1				631	691	
O=C1CCc2ccccc2N1CCN1CCN(c2ccccc2)CC1	63.1 nM	1070 nM	12900 nM	17	204	
c1ccc(N2CCN(CCCc3nc4ccccc4[nH]3)CC2)cc1	30.2 nM	832 nM	6170 nM	28	204	
O=C1CCc2ccccc2N1CCCN1CCN(c2cccc(Cl)c2)CC1	1.05 nM	282 nM	759 nM	269	724	Ki (D(4) dopamine receptor [10]): 0.776 nM
c1ccc(N2CCN(CCCc3nc4ccccc4s3)CC2)cc1	10.2 nM	692 nM	1780 nM	68	174	
c1ccc(N2CCN(CCCn3cnc4ccccc43)CC2)cc1	12.3 nM	8910 nM	12000 nM	719	977	
Cn1nnc2c(C(N)=O)ncn2c1=O						Activity (T98G [11]): Active; Activity (GSC#83 [12]): Active; Activity (T98G [13]): Active; Activity (U-251 [14]): Active; Activity (GSC#83 [15]): Active; Activity (U-251 [16]): Active
O=C1CCc2ccccc2N1CCCN1CCN(c2ccccc2)CC1				457	380	
Fc1ccc(N2CCN(CCC3OCCc4ccccc43)CC2)cc1 (centres undefined)						Activity (T98G [11]): Active; Activity (GSC#83 [12]): Active; Activity (T98G [13]): Active; Activity (U-251 [14]): Active; Activity (GSC#83 [15]): Active; Activity (U-251 [16]): Active
c1ccc(N2CCN(CCCc3nc4ccccc4o3)CC2)cc1	37.2 nM	813 nM	1700 nM	22	46	
NCCc1ccc(O)c(O)c1						Emax ([1]; filed as agonist): 100%; Emax ([2]; filed as agonist): 100%; Emax ([6]; filed as agonist): 100%
O=C1CCc2ccccc2N1CCCCCN1CCN(c2ccccc2)CC1	23.4 nM	195 nM	282 nM	8	12	

Continued by falling Ki (D(4) dopamine receptor [4]), values first:

Ki (D(4) dopamine receptor [4])	Ki (D(3) dopamine receptor)	Ki (D(2) dopamine receptor)	SMILES	Ratio Ki [7]	Ratio Ki [8]	also measured
6.61 nM	11000 nM	24000 nM	O=C1CCc2ccccc2N1CCCN1CCN(c2ccc([N+](=O)[O-])cc2)CC1	1660	3630	
4.47 nM	2290 nM	3980 nM	O=C1CCc2ccccc2N1CCCN1CCN(c2ncccn2)CC1	513	891	
4.27 nM	81.3 nM	1120 nM	O=C1CCc2ccccc2N1CCCCN1CCN(c2ccccc2)CC1	19	263	
4.17 nM	1550 nM	3090 nM	COc1cccc(N2CCN(CCCN3C(=O)CCc4ccccc43)CC2)c1	372	741	
3.55 nM	1260 nM	2510 nM	O=C1CCc2ccccc2N1CCCN1CCN(c2cccc([N+](=O)[O-])c2)CC1	355	708	
2.63 nM	562 nM	708 nM	c1ccc(N2CCN(CCCN3CCCc4ccccc43)CC2)cc1	214	269	
1.91 nM	490 nM	724 nM	c1ccc(N2CCN(CCCn3ccc4ccccc43)CC2)cc1	257	380	
1.78 nM	794 nM	1450 nM	Cc1cccc(N2CCN(CCCN3C(=O)CCc4ccccc43)CC2)c1	447	813	
1.35 nM	275 nM	398 nM	Cc1ccccc1N1CCN(CCCN2C(=O)CCc3ccccc32)CC1	204	295	
1.07 nM	339 nM	355 nM	N#Cc1ccccc1N1CCN(CCCN2C(=O)CCc3ccccc32)CC1	316	331	
0.871 nM	631 nM	955 nM	O=C1CCc2ccccc2N1CCCN1CCN(c2ccc(Cl)c(Cl)c2)CC1	725	1100	
0.692 nM	21.4 nM		O=C1CCc2ccccc2N1CCCN1CCN(c2cccc(Cl)c2Cl)CC1			
0.676 nM	501 nM	550 nM	O=C1CCc2ccccc2N1CCCN1CCN(c2ccc(Cl)cc2Cl)CC1	744	827	
0.617 nM	100 nM	81.3 nM	COc1ccccc1N1CCN(CCCN2C(=O)CCc3ccccc32)CC1	162	132	
0.603 nM	60.3 nM	138 nM	O=C1CCc2ccccc2N1CCCN1CCN(c2ccccc2Cl)CC1	100	229	Ki (D(4) dopamine receptor [10]): 0.513 nM
0.407 nM	129 nM	132 nM	O=C1CCc2ccccc2N1CCCN1CCN(c2ccccc2[N+](=O)[O-])CC1	316	324	
